Data from PubChem BioAssay.
Active and inactive are the calls of the source.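 How the source made its calls, unless noted: active means Her2 level under about 52% in both replicate screens, with viability over 70% of control (limit read from the data); inconclusive means Her2 under the limit in one screen only, or viability under 70%; inactive means Her2 level above the set limit.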

Legend:
[1] = Her2 expression decrease, cell viability multiplex – SKBR3 breast tumor cells, AlphaScreen, ATP viability, primary screen (AID 461); conditions: SKBR3 Her2 protein level, 18-24 h, measured here: SKBR3 viability, ATP luminescence, at 10 µM;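 on Her2 level: lower value means less Her2 protein in the cells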;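 on viability: percent of carrier control wells set as 100% viability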
[2] = target: Receptor tyrosine-protein kinase erbB-2 (Homo sapiens) (UniProt P04626); assay: as above; conditions: 18-24 h, at 10 µM, stronger effect = lower value
[3] = reduced viability of SK-BR-3 breast cancer cells – cell-based, 24 h, human, pilot screen (AID 572;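 active means viability at or below 10% of carrier control in both of two separate runs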;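 further: compound exposure lasted between 18 and 24 h rather than exactly 24 h; 100% = carrier-treated control wells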); conditions: SK-BR-3 viability, CellTiter-Glo luminescence, at 10 µM, stronger effect = lower value
[4] = HUVEC growth inhibition – cell-based, human, primary screen (AID 575;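 active means viability at or below 30% in both replicate assays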;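 further: 100% = median of untreated cell wells with 0.1% DMSO on each plate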); conditions: HUVEC proliferation, CellTiter-Glo luminescence, 72 h; at 10 µM; stronger effect = lower value
Outline: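 Test system: HUVEC primary cells. Quantity: 1250 endothelial cells in each well. Dosing: single-point 10 µM, DMSO 0.1% final. Incubation: 72 h treatment at 37 °C. Measured by: CTG luminescence. Control set: DMSO cell controls and MePR drug controls. Plate: collagen-coated 384-well format.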

[5] = H69AR cell proliferation blockers – human, duplicate replicates, primary screen (AID 580;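 active means viability at or under a set limit in both replicates, limit being median viability minus 3 SD, cut at about 48% in these data, passing the limit was not always enough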;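 further: 100% = mean luminescence of untreated wells and 0% = no signal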); conditions: H69AR lung tumor cells viability, ATP luminescence, 72 h; at 10 µM; stronger effect = lower value
[6] = MRP1 drug-resistance reversers in H69AR cells – cell-based, doxorubicin co-treatment, pilot screen (AID 601;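 active means viability loss from added drug above about 55%, and viability with drug at most 40%, in both replicates, limit read from the data, passing the limit was not always enough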); conditions: CellTiter-Glo, 72 h, at 10 µM; for differential viability (reversal): stronger effect = higher value
[7] = yeast transport mutant growth inhibition pilot in 384-well plates, post-Golgi transport modulator project (AID 636; in the data active means inhibition above about 31%); conditions: absorbance 615 nm, about 18 h, stronger effect = higher value
[8] = growth suppression of yeast trafficking mutant, preliminary HTS, modulators of trafficking downstream of Golgi apparatus project, 1536-format plate, OD 615 nm (AID 637; in the data active means inhibition above about 30%); conditions: yeast transport mutant growth, absorbance 615 nm, 18 h; stronger effect = higher value
[9] = H69AR cells + 2 uM doxorubicin, measured here: viability with 2 uM doxorubicin, stronger effect = lower value
[10] = H69AR cells, compound alone cytotoxicity

Chain of Receptor tyrosine-protein kinase erbB-2 (Homo sapiens) (P04626 whole entry, looked up): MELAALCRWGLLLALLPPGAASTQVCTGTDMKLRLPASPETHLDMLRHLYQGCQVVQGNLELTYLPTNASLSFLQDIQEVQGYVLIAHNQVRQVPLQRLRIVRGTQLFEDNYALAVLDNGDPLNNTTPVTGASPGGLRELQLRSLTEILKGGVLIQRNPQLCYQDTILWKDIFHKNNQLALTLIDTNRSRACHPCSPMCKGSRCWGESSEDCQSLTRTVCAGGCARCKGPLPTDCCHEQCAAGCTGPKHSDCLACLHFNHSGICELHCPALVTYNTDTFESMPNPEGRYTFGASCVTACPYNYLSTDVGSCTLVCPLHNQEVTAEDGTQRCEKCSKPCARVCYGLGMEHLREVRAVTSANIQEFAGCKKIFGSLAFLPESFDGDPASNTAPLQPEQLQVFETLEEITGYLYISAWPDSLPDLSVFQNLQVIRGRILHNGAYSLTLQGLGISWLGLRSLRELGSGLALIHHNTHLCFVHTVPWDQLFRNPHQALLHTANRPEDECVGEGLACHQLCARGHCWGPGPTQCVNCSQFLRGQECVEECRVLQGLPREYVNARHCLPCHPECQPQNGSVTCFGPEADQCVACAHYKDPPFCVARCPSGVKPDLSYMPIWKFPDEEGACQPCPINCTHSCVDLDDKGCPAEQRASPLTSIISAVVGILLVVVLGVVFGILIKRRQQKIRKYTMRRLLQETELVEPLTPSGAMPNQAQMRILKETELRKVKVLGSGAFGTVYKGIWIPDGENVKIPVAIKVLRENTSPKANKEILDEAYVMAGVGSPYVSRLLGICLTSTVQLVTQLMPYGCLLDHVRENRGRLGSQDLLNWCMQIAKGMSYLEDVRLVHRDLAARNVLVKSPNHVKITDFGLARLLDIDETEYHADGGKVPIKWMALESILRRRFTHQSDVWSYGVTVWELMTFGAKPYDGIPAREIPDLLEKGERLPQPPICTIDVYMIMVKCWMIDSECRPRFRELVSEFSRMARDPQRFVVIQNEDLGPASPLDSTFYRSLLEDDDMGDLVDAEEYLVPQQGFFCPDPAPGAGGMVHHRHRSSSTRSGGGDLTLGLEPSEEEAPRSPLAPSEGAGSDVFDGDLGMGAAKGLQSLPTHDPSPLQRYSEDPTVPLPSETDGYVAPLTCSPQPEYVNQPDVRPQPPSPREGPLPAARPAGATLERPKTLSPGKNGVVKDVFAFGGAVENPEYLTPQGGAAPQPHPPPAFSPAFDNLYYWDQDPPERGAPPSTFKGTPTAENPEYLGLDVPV

| Structure (SMILES) | viability [1] [%] | Her2 level [2] | viability [3] | viability [4] | viability [5] | differential viability (reversal) ([6]; H69AR cells + 2 uM doxorubicin) | viability [6, 9] [%] | viability [6, 10] [%] | inhibition [7] | inhibition [8] |
| --- | --- | --- | --- | --- | --- | --- | --- | --- | --- | --- |
| CCOC(=O)CSC1=C(C#N)C(=O)NC2(CCCCC2)S1 | 108 | 106% (inactive) | 108% (inactive) | 100% (inactive) | 108% (inactive) | 12.1% (inactive) | 95.9 | 108 | -6.16% (inactive) | -5.24% (inactive) |
| CCOC(=O)CNC(=O)Nc1ccccc1C(=O)OC | 116 | 86.5% (inactive) | 116% (inactive) | 96.7% (inactive) | 94.1% (inactive) | 8.77% (inactive) | 85.3 | 94.1 | -2.5% (inactive) | 1.29% (inactive) |
| O=C(NCC1CCCO1)C1CCCN(S(=O)(=O)c2cccc3nsnc23)C1 (stereo not given) | 95.5 | 118% (inactive) | 95.5% (inactive) | 93.2% (inactive) | 98.5% (inactive) | 14.3% (inactive) | 84.2 | 98.5 | -2.27% (inactive) | -7.62% (inactive) |
| CCN(CC)C(=O)CN(c1cc(Cl)ccc1OC)S(C)(=O)=O | 95.5 | 89.5% (inactive) | 95.5% (inactive) | 95.2% (inactive) | 102% (inactive) | 9.04% (inactive) | 93.3 | 102 | -1.18% (inactive) | -3.71% (inactive) |
| Cc1cccc(-c2noc(CCC(=O)Nc3ccccc3)n2)c1 | 106 | 93% (inactive) | 106% (inactive) | 79.4% (inactive) | 91.2% (inactive) | 6.29% (inactive) | 84.9 | 91.2 | -7.3% (inactive) | -11.2% (inactive) |
| COc1cccc(-c2nc(CS(=O)CC(=O)NCCCOC(C)C)c(C)o2)c1 (stereo not given) | 102 | 108% (inactive) | 102% (inactive) | 118% (inactive) | 101% (inactive) | 6.34% (inactive) | 95.1 | 101 | -1.6% (inactive) | -6.94% (inactive) |
| COc1ccc(-n2ncc3c(=O)n(CC(=O)OCc4ccccc4)cnc32)cc1 | 83 | 104% (inactive) | 83% (inactive) | 99.1% (inactive) | 97.8% (inactive) | 12% (inactive) | 85.8 | 97.8 | 0% (inactive) | 0.5% (inactive) |
| CCCNC(=O)c1ccccc1C(=O)NCCC | 93.5 | 88.5% (inactive) | 93.5% (inactive) | 103% (inactive) | 90.5% (inactive) | -4.96% (inactive) | 95.5 | 90.5 | 4.16% (inactive) | 18.9% (inactive) |
| C/C(=C(\C#N)C(=O)NCCCN1CCOCC1)N(C)C | 96.5 | 106% (inactive) | 96.5% (inactive) | 95.2% (inactive) | 102% (inactive) | 8.58% (inactive) | 93.1 | 102 | -1.58% (inactive) | 5.57% (inactive) |
| C=CCNC(=O)CSc1ccc(Cl)cc1 | 88.5 | 106% (inactive) | 88.5% (inactive) | 109% (inactive) | 81.4% (inactive) | -7.45% (inactive) | 88.8 | 81.4 | -4.21% (inactive) | 3.11% (inactive) |
| CCSc1nc(C)nc2c1oc1ccccc12 | 78.5 | 82% (inactive) | 78.5% (inactive) | 92.6% (inactive) | 97.7% (inactive) | 10% (inactive) | 87.7 | 97.7 | -4.67% (inactive) | -5.74% (inactive) |
| COc1ccc(N2CCN(c3ccc(N)cc3C#N)CC2)cc1 | 103 | 88.5% (inactive) | 103% (inactive) | 78.2% (inactive) | 95% (inactive) | 2.29% (inactive) | 92.7 | 95 | -3.38% (inactive) | 0.32% (inactive) |
| COc1cccc(-c2cc(C(=O)Nc3cc(OC)c(OC)c(OC)c3)no2)c1 | 106 | 99.5% (inactive) | 106% (inactive) | 57.5% (inactive) | 16.6% (active) | -72% (inactive) | 88.6 | 16.6 | -4.59% (inactive) | -3.11% (inactive) |
| CC1=C(C(=O)OC2CCCCC2)C(c2cccnc2)n2ncnc2N1 (stereo not given) | 104 | 66.5% (inactive) | 104% (inactive) | 105% (inactive) | 81.8% (inactive) | -8.64% (inactive) | 90.4 | 81.8 | -6.58% (inactive) | -5.83% (inactive) |
